A selection: hits, their analogues and other compounds. The true share with any hit is near 2.2%.
Ecoli rRNA inh = selective bacterial rRNA inhibition in E. coli; E. coli WT GFP vs humanized-ribosome RFP mutants, fluorescence, 24 h; active compounds read low; DMSO median 0, no signal -100; GFP signal change (wild-type ribosome), % (concentration not given with the values); hit rate 1.6% among 350,000;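 active = significant combined selectivity score with lowered wild-type GFP, culture density cut under 30%, mutant RFP and density less affected; inactive = any of these conditions unmet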
Yeast superoxide = caloric restriction mimetics inhibiting age-related superoxide in yeast; S. cerevisiae aged cells, superoxide DHE fluorescence; active compounds read low; superoxide response (% of plate mean), % at 10 µM; hit rate 0.18% among 330,000;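 active = superoxide response under a set limit, about three screen SD below normal, cut at about 65% in these data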;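 also: yeast aged for seven days with compound at 30 °C before DHE staining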
PglD DTNB = blocks C. jejuni PglD acetyltransferase activity. hit rate 0.098% among 360,000. purified PglD enzyme, DTNB colorimetric CoA detection. AID 602405. inhibition, % at 12.5 µM; in the data active = inhibition above about 16%, passing the limit was not always enough
Cneo AK release = causes C. neoformans cell lysis. adenylate kinase release luminescence, 4 h; normalised: neutral wells 0, clomiphene wells 100. lysis activity, % at 15 µM. hit rate 0.2% among 360,000;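 active = mean lysis activity across replicates of at least 80%, whatever share of replicates individually reach that level; inactive = mean lysis activity below 80%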
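Material: C. neoformans cells; Schedule: 4 h static compound exposure, 37 °C, read 1 h post-reagent; Measured by: adenylate kinase release luminescence; Read-out: signal increase indicating cell lysis; Controls: Clomiphene as positive lysis control.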
SUMO Mot1 rescue = SUMOylation pathway inhibition by Mot1-301 growth rescue; S. cerevisiae Mot1-301 growth rescue, ATP luminescence, 38.5C; percent above DMSO median, 100 means doubled; growth rescue, % at 18.8 µM; hit rate 1% among 320,000; AID 2716;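 active = every valid replicate shows activation above 250% relative to neutral control wells; inactive = the rest, any valid replicate at or below 250%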
CR mimetic CP = confirmation of caloric restriction mimetics inhibiting yeast age-related superoxide | shares compounds with Yeast superoxide | superoxide response (% of plate), % at 10 µM | S. cerevisiae aging, superoxide DHE fluorescence; active compounds read low | hit rate 1% among 850;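 active = superoxide signal below 65% of the plate average of sample wells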;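 also: cells aged with compound for 7 days at 30 degrees C before staining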
DHE fluor count = DHE fluorescence interference, counter-screen artifact; 850 tested, under 10 active; S. cerevisiae BY4741, flow cytometry; active compounds read low; fluorescence response, % at 10 µM; shares compounds with Yeast superoxide; AID 435000;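 active = fluorescence response below 15%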;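 also: lower means stronger quenching of DHE signal or ROS scavenging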
Large screens that a line does not name were inactive (follow-up assays come after a bar, where shown).

COc1cccc(/C=N/NC(=O)c2[nH]c(C)c(C(=O)N/N=C/c3cccc(OC)c3O)c2C)c1O	Yeast superoxide 63 (no result: Ecoli rRNA inh, PglD DTNB, Cneo AK release) | CR mimetic CP inactive | DHE fluor count inactive
CC(=O)Nc1ccc(Nc2cc(C)c3ccccc3n2)cc1	none
O=C(CC1C(=O)NCCN1C(=O)Nc1ccc(Cl)cc1)Nc1ccc(F)cc1 (stereo not given)	none
CN1CCN(C2=Cc3cc(Cl)ccc3Sc3cc(F)ccc32)CC1	Yeast superoxide 59.9 (no result: Ecoli rRNA inh) | CR mimetic CP inactive | DHE fluor count inactive
COc1cccc(NC(=O)N[C@@H]2CC[C@H](CC(=O)Nc3ccc(-c4ccccc4)cc3)O[C@@H]2CO)c1	none (no result: Yeast superoxide, SUMO Mot1 rescue)
COCCn1c(SCC(=O)Nc2ccc(NC(C)=O)cc2)nc2ccccc2c1=O	Yeast superoxide 50.7 | CR mimetic CP inactive | DHE fluor count inactive
CCN(CC)CC(O)Cn1c2ccccc2c2ccccc21 (stereo not given)	none (no result: Ecoli rRNA inh) | CR mimetic CP inactive | DHE fluor count inactive
COc1cc(/C=C2\CC(C(C)(C)C)C/C(=C\c3cc(OC)c(OC)c(OC)c3)C2=O)cc(OC)c1OC (stereo not given)	Yeast superoxide 57 | CR mimetic CP inactive | DHE fluor count inactive
Cc1ccc(N2CCN(C(=O)c3ccccc3F)CC2)c(C)c1	none | CR mimetic CP inactive | DHE fluor count inactive
C[C@H](NC(=O)C[C@@H]1C=C[C@H](NC(=O)C2CCOCC2)[C@@H](CO)O1)c1ccccc1	none (no result: Yeast superoxide, SUMO Mot1 rescue)
OC(CN1CCCCC1)Cn1c2ccc(Cl)cc2c2cc(Cl)ccc21 (stereo not given)	Yeast superoxide 45 | CR mimetic CP inactive | DHE fluor count inactive
C[C@H]1CN([C@@H](C)CO)C(=O)c2cc(NS(=O)(=O)c3ccc(Cl)cc3)ccc2O[C@@H]1CN(C)Cc1ccc(C(F)(F)F)cc1	none (no result: Yeast superoxide, PglD DTNB, Cneo AK release, SUMO Mot1 rescue)
CCCCNC(=O)CN1C(=O)C(CC)Oc2ccc(Cl)cc21 (stereo not given)	none (no result: Ecoli rRNA inh)
CCNC(=S)NNC(=O)c1csc2c1CCCC2	Yeast superoxide 58.4 | CR mimetic CP inactive | DHE fluor count inactive
Cc1ccccc1-c1cc2nc(-c3ccc([N+](=O)[O-])cc3)cc(=O)n2[nH]1	none (no result: PglD DTNB, Cneo AK release)
CCC(CO)NCc1ccc2c(c1)n(C)c(=O)n2C (stereo not given)	Yeast superoxide 61.3 (no result: Ecoli rRNA inh) | CR mimetic CP inactive | DHE fluor count inactive
O=C(NC(=S)Nc1ccc(F)c([N+](=O)[O-])c1)c1ccccc1F	none (no result: PglD DTNB, Cneo AK release)
O=C(Nc1cccc(Cl)c1)Nc1ccc2nccnc2c1	Yeast superoxide 60 | CR mimetic CP inactive | DHE fluor count inactive
CCc1c(C)nc2c(-c3ccccc3)c(-c3ccccc3)[nH]n2c1=O	none | CR mimetic CP inactive | DHE fluor count inactive
CCn1c(C)nnc1SCC(=O)Nc1ccc(OC)cc1	none (no result: Yeast superoxide, SUMO Mot1 rescue)
COc1ccc(-c2nc3c4c(ncn3n2)-c2ccccc2CC42CCCC2)cc1	Yeast superoxide 64 | CR mimetic CP inactive | DHE fluor count inactive
CSCCC(NC(=O)C1CCC(C)CC1)C(=O)NCCN1CCOCC1 (stereo not given)	Yeast superoxide 58 (no result: Ecoli rRNA inh) | CR mimetic CP inactive | DHE fluor count inactive
COC(=O)c1ccccc1NS(=O)(=O)c1ccc(NC(C)=O)cc1	none
CC(=O)N(C)C[C@H]1Oc2ncc(C3=CCCC3)cc2C(=O)N([C@@H](C)CO)C[C@H]1C	none (no result: Yeast superoxide, SUMO Mot1 rescue)
Cc1ccsc1CNS(=O)(=O)c1ccc(F)cc1	Yeast superoxide 60 | CR mimetic CP inactive | DHE fluor count inactive
COc1ccc(C)cc1N(C(=O)c1cccc(F)c1)c1nc2ccccc2s1	Yeast superoxide 48 (no result: Ecoli rRNA inh) | CR mimetic CP inactive | DHE fluor count inactive
CCN1CCN(C(=O)c2ccc(C)c(S(=O)(=O)Nc3cccc(C)c3)c2)CC1	none
CC(=O)Nc1ccc(NC(=O)CN2CCN(c3ccccn3)CC2)cc1	Yeast superoxide 53 | CR mimetic CP inactive | DHE fluor count inactive
C[C@@H]1CCCCO[C@@H](CN(C)Cc2ccncc2)[C@H](C)CN([C@@H](C)CO)C(=O)c2cc(NS(=O)(=O)c3cn(C)cn3)ccc2O1	none (no result: Yeast superoxide, SUMO Mot1 rescue)
COc1ccc(C(=O)CN2C(=O)c3ccccc3C2=O)c(OC)c1	Yeast superoxide 63 | CR mimetic CP inactive | DHE fluor count inactive
COc1cccc(-c2ccc3c(c2)O[C@@H](CN(C)C)[C@@H](C)CN([C@H](C)CO)S3(=O)=O)c1	none (no result: Yeast superoxide, SUMO Mot1 rescue)
Cc1[nH][nH]c(=O)c1C(c1ccc(O)c(Br)c1)c1c(C)[nH][nH]c1=O	Yeast superoxide 56.3 | CR mimetic CP inactive | DHE fluor count inactive
CC(=O)NC[C@@H]1[C@H](c2ccc(-c3ccccc3)cc2)[C@H](CO)N1C(=O)C1CC1	none (no result: Yeast superoxide, SUMO Mot1 rescue)
O=C(Nc1ccccc1)[C@H]1[C@H](CO)[C@H]2Cn3c(cccc3=O)[C@H]2N1CC1CCOCC1	none (no result: Yeast superoxide, PglD DTNB, Cneo AK release, SUMO Mot1 rescue)
CCCCCC(=O)NC(=S)Nc1cccc(C(C)=O)c1	Yeast superoxide 60.2 | CR mimetic CP inactive | DHE fluor count inactive
O=C(NC1CC1)C1CCN(c2ccc(S(=O)(=O)N3CCOCC3)cc2)CC1	Yeast superoxide 65 (no result: SUMO Mot1 rescue) | CR mimetic CP inactive | DHE fluor count inactive
NC(=O)c1ccc(NC(=O)COC(=O)c2ccccc2Nc2ccccc2)cc1	Yeast superoxide 56.1 | CR mimetic CP inactive | DHE fluor count inactive
CO[C@H]1CN(C)C(=O)c2cc(NS(=O)(=O)c3ccccc3Cl)ccc2OC[C@@H](C)NC[C@H]1C	none (no result: Yeast superoxide, SUMO Mot1 rescue)
CC1Oc2ccccc2N(CC(=O)c2ccccc2)C1=O (stereo not given)	Yeast superoxide 60 | CR mimetic CP inactive | DHE fluor count inactive
CCn1c2ccc(/C(C)=N\O)cc2c2cc(/C(C)=N\O)ccc21	none (no result: Ecoli rRNA inh) | CR mimetic CP inactive | DHE fluor count inactive
CCOc1cc(C(=O)OCC(=O)Nc2ccc(SC(F)F)cc2)cc(OCC)c1OCC	Yeast superoxide 39 (no result: Ecoli rRNA inh) | CR mimetic CP inactive | DHE fluor count inactive
CCn1c(C)nc2c(=O)oc3ccccc3c21	Yeast superoxide 65 (no result: Ecoli rRNA inh) | CR mimetic CP inactive | DHE fluor count inactive
COc1cc(/C=C2\CC/C(=C\c3cc(OC)c(OC)c(OC)c3)C2=O)cc(OC)c1OC	none (no result: PglD DTNB, Cneo AK release)
CN1C(=O)c2cc(NC(=O)c3ccccc3F)ccc2OC[C@H]2O[C@H](CC(=O)NCc3ccc4c(c3)OCO4)CC[C@@H]21	none (no result: Yeast superoxide, SUMO Mot1 rescue)
CNC[C@@H]1OCCCC[C@@H](C)Oc2ccc(NC(=O)Nc3cccc4ccccc34)cc2C(=O)N([C@H](C)CO)C[C@@H]1C	none (no result: Yeast superoxide, PglD DTNB, Cneo AK release, SUMO Mot1 rescue)
C[C@@H]1CCCCO[C@@H](CN(C)C(=O)Nc2ccc(F)cc2)[C@H](C)CN([C@@H](C)CO)C(=O)c2cc(NS(=O)(=O)c3ccc(F)cc3)ccc2O1	none (no result: Yeast superoxide, SUMO Mot1 rescue)
Cn1c2ccccc2c(=O)c2c(=O)n(C3CCCCC3)c(-c3cccs3)nc21	Yeast superoxide 65 (no result: Ecoli rRNA inh) | CR mimetic CP inactive | DHE fluor count inactive
Cc1cccc(-n2ccnc2SCC(=O)Nc2cc(C)on2)c1	none (no result: Ecoli rRNA inh)
O=S(=O)(c1ccc(Cl)cc1)c1ccccn1	none (no result: Ecoli rRNA inh)
O=C(NCCc1ccccc1)c1ccc2c(c1)N(Cc1ccccc1)C(=O)CS2=O (stereo not given)	none
C[C@H]1CCCCO[C@@H](CN(C)CC2CCCCC2)[C@@H](C)CN([C@@H](C)CO)C(=O)c2cc(NS(C)(=O)=O)ccc2O1	none (no result: Yeast superoxide, SUMO Mot1 rescue)

Assay outcomes (PubChem BioAssay)
